Bounds are passed on as bounds.

The test system of one data set is Huh7.5.1. In words: Cytotoxicity against human Huh7.5.1 cells at 20 uM. The data set is classed as cell-based.
Conditions: not given
The compound `COC(=O)N[C@@H](C(=O)N1CCC[C@H]1c1ncc(-c2ccc(OS(=O)(=O)Oc3ccc(-c4cnc([C@@H]5CCCN5C(=O)[C@H](NC(=O)OC)c5ccccc5)[nH]4)cc3)cc2)[nH]1)c1ccccc1` came in with an Activity greater than 30 µM.

For the compound `COC(=O)N[C@@H](C(=O)N1CCC[C@H]1C(=O)Nc1ccc(S(=O)(=O)c2ccc(NC(=O)[C@@H]3CCCN3C(=O)[C@H](NC(=O)OC)c3ccccc3)cc2)cc1)c1ccccc1`, the Activity is greater than 30 µM.

On to `COC(=O)N[C@@H](C(=O)N1CCC[C@H]1C(=O)Nc1ccc(C)c(OS(=O)(=O)Oc2cc(NC(=O)[C@@H]3CCCN3C(=O)[C@H](NC(=O)OC)c3ccccc3)ccc2C)c1)c1ccccc1`, for which the Activity was greater than 30 µM.

With `COC(=O)N[C@H](C(=O)N1CCC[C@H]1c1ncc(-c2ccc(OS(=O)(=O)Oc3ccc(-c4cnc([C@@H]5CCCN5C(=O)[C@@H](NC(=O)OC)C(C)C)[nH]4)cc3)cc2)[nH]1)C(C)C`, the Activity is greater than 30 µM.

`COC(=O)N[C@@H](C(=O)N1CCC[C@H]1C(=O)Nc1cccc(OS(=O)(=O)Oc2cccc(NC(=O)[C@@H]3CCCN3C(=O)[C@H](NC(=O)OC)c3ccccc3)c2C)c1C)c1ccccc1` gave an Activity greater than 30 µM.

System in a further data set: not listed separately
As to the kind of experiment: Inhibition of HCV genotype 2a JFH5a replicon NS5A in infected human Huh 7.5.1 cells assessed as reduction in viral RNA replication incubated for 3 days by luciferase reporter gene assay. More on the design: species or system Hepatitis C virus subtype 2a. Particulars: Hepatitis C virus, Huh-7.5.1, 72 h. The procedure, abridged:
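Huh 7.5.1 cells were infected with JFH5a-Rluc-ad34 (a JFH1 genotype 2a derivative with adaptive E2/p7 mutations, Renilla luciferase reporter) cell-culture virus for 3 h. They were then cultured in serially diluted compounds for 3 days. Cells were harvested and Renilla luciferase activity measured, normalised to mock-treated cells, to give EC50.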
(In general: A replicon is a self-replicating genome or part of one, used to study replication in cells.)
With `COC(=O)N[C@@H](C(=O)N1CCC[C@H]1c1ncc(-c2ccc(OS(=O)(=O)Oc3ccc(-c4cnc([C@@H]5CCCN5C(=O)[C@H](NC(=O)OC)c5ccccc5)[nH]4)cc3)cc2)[nH]1)c1ccccc1`, the EC50 – broadly, the concentration that produces a half-maximal response – amounted to 0.147 nM.

For `COC(=O)N[C@@H](C(=O)N1CCC[C@H]1C(=O)Nc1ccc(C)c(OS(=O)(=O)Oc2cc(NC(=O)[C@@H]3CCCN3C(=O)[C@H](NC(=O)OC)c3ccccc3)ccc2C)c1)c1ccccc1`, the EC50 amounted to 2.23 nM.

System in another data set: not listed separately
As to the kind of experiment: Inhibition of HCV genotype 1b NK5.1 NS5A in infected human Huh 7.5.1 cells assessed as reduction in viral RNA replication incubated for 3 days by luciferase reporter gene assay. Set-up: species or system Hepatitis C virus subtype 1b. Conditions: Hepatitis C virus, NK5.1, Huh-7.5.1, 72 h. Put shortly: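 Genotype 1b replicon cells (Huh 7.5.1 carrying NK5.1-Gluc) were cultured 16 h, then given serially diluted compounds for 3 days. Culture media were collected and luciferase activity measured and normalised to mock-treated cells to derive EC50. Cells were maintained in DMEM with 10% heat-inactivated FBS and antibiotics at 37°C, 6.0% CO₂.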
(In general: A reporter such as luciferase makes a cellular process visible.)
Turning to `COC(=O)N[C@@H](C(=O)N1CCC[C@H]1c1ncc(-c2ccc(OS(=O)(=O)Oc3ccc(-c4cnc([C@@H]5CCCN5C(=O)[C@H](NC(=O)OC)c5ccccc5)[nH]4)cc3)cc2)[nH]1)c1ccccc1`, the concentration giving a half-maximal response (EC50) came out at 0.27 nM.

On to `COC(=O)N[C@@H](C(=O)N1CCC[C@H]1C(=O)Nc1ccc(S(=O)(=O)c2ccc(NC(=O)[C@@H]3CCCN3C(=O)[C@H](NC(=O)OC)c3ccccc3)cc2)cc1)c1ccccc1`, for which the EC50 amounted to 36.1 nM.

For `COC(=O)N[C@@H](C(=O)N1CCC[C@H]1C(=O)Nc1ccc(C)c(OS(=O)(=O)Oc2cc(NC(=O)[C@@H]3CCCN3C(=O)[C@H](NC(=O)OC)c3ccccc3)ccc2C)c1)c1ccccc1`, the EC50 came to 0.109 nM.

In the case of `COC(=O)N[C@H](C(=O)N1CCC[C@H]1c1ncc(-c2ccc(OS(=O)(=O)Oc3ccc(-c4cnc([C@@H]5CCCN5C(=O)[C@@H](NC(=O)OC)C(C)C)[nH]4)cc3)cc2)[nH]1)C(C)C`, the half-maximal effective concentration (EC50) was 4.26 nM.

As for `COC(=O)N[C@@H](C(=O)N1CCC[C@H]1C(=O)Nc1cccc(OS(=O)(=O)Oc2cccc(NC(=O)[C@@H]3CCCN3C(=O)[C@H](NC(=O)OC)c3ccccc3)c2C)c1C)c1ccccc1`, the concentration for a half-maximal effect (EC50) is 22.9 nM.

The values above are taken from ChEMBL document CHEMBL4041464, “New potent biaryl sulfate-based hepatitis C virus inhibitors” (Eur J Med Chem, 2017).
